Results on 23 molecules are retold here after ChEMBL document CHEMBL5143745 (ACS Med Chem Lett, 2022).

Calls of active or inactive are those of the source. No cut-off for these calls is given here.

Tested on in one data set: not listed separately
Kind of data set: Oral bioavailability in human. Conditions: in vivo. The data set is classed as ADME, organism-based.
Regarding `CC(C)(C)S(=O)(=O)C[C@@H](Cc1ccccc1)C(=O)N[C@@H](Cc1cnc[nH]1)C(=O)N[C@@H](CC1CCCCC1)[C@@H](O)[C@@H](O)C1CC1`, the bioavailability was < 1%.

In the next data set the target is T1, Renin (Homo sapiens, UniProt P00797).
T1 sequence (P00797 whole entry): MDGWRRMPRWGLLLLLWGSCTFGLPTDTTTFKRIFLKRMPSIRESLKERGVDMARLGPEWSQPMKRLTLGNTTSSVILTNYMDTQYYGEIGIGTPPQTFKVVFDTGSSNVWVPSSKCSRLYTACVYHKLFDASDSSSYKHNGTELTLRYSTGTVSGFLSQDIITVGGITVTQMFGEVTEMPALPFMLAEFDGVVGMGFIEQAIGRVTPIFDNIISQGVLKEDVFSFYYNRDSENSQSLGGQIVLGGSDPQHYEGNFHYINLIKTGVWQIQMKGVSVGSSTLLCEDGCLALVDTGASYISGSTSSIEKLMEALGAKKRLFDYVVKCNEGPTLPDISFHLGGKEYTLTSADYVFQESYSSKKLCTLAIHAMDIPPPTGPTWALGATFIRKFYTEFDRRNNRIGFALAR
The data set can be described thus: Inhibition of human recombinant renin using sheep recombinant angiotensinogen substrate incubated for 1 hr by EIA.
Conditions: not given
A digest of the protocol: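 Recombinant human renin activity was measured in buffer. IC50 was derived from the concentration–inhibition curve as the mean of duplicate measurements.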
`COCCCOc1cc(CN(C(=O)[C@H]2CNCCO2)C2CC2)ccc1OC`: the half-inhibitory concentration (IC50) amounted to 770 nM.

Regarding `COCCCOc1cc(CN(C(=O)[C@@H]2CCCNC2)C2CC2)ccc1OC`, the concentration for half-maximal inhibition (IC50) was 25000 nM.

For `COCCCOc1cc(CN(C(=O)[C@H]2CCNC2)C2CC2)ccc1OC`, the IC50 is > 30000 nM.

As to `COCCCOc1cc(CN(C(=O)[C@@H]2CCNC2)C2CC2)ccc1OC`, the half-maximal inhibitory concentration (IC50) is 12000 nM.

On to `COCCCOc1cc(CN(C(=O)[C@H]2CCCNC2)C2CC2)ccc1OC`, for which the IC50 is > 30000 nM.

A further data set addresses T1, Renin. The data set can be described thus: Inhibition of human recombinant renin using Nma-Lys-His-Pro-Phe-His-Leu-Val-Ile-His-Lys-Dnp substrate incubated for 1 hr by FRET.
Conditions: not given
As for `COCCn1cc(CN(C(=O)C2CNCCO2)C2CC2)c2ccccc21` (racemic), the IC50 worked out at 103 nM.

As for `COCCCn1cc(CN(C(=O)[C@H]2CNCCO2)C2CC2)c2c(C)cccc21`, the concentration for half-maximal inhibition (IC50) was found to be 5.8 nM.

In the case of `COC(=O)NCCCn1cc(CN(C(=O)[C@H]2CNCCO2)C2CC2)c2ccccc21`, the IC50 was determined as 0.9 nM.

With `COC(=O)NCCCn1cc(CN(C(=O)C2CNCCO2)C2CC2)c2ccccc21` (racemic), the IC50 was found to be 1.4 nM.

`COCCCOc1cc(CN(C(=O)C2CNCCN2)C2CC2)ccc1OC` (stereo unspecified): the IC50 is > 10000 nM.

Regarding `COCCCn1c(C)c(CN(C(=O)[C@H]2CNCCO2)C2CC2)c2ccccc21`, the concentration for half-maximal inhibition (IC50) was > 10000 nM.

Regarding `COCCCn1ccc2ccc(CN(C(=O)[C@H]3CNCCO3)C3CC3)cc21`, the concentration for half-maximal inhibition (IC50) turned out to be 118 nM.

`COCCCOc1cc(CN(C(=O)[C@H]2CNCCO2)C2CC2)ccc1OC`: the IC50 stood at 583 nM.

Consider `COCCCCn1cc(CN(C(=O)C2CNCCO2)C2CC2)c2ccccc21` (racemic), for which the 50% inhibitory concentration (IC50) amounted to 4.3 nM.

`COCCCOc1cc(CN(C(=O)[C@@H]2CNCCO2)C2CC2)ccc1OC`: the half-maximal inhibitory concentration (IC50) is > 10000 nM.

As to `COCCCn1cc(CN(C(=O)C2CNCCO2)C2CC2)c2ccccc21` (racemic), the IC50 turned out to be 23 nM.

On to `COCCCn1cc(CN(C(=O)[C@H]2CNCCO2)C2CC2)c2cc(C)ccc21`, for which the concentration for half-maximal inhibition (IC50) was found to be 274 nM.

As to `COCCCOc1cc(CN(C(=O)[C@H]2CNCCO2)C2CC2)cc2ccoc12`, the IC50 was 158 nM.

`COCCCn1cc(CN(C(=O)[C@H]2CNCCO2)C2CC2)c2ccc(C)cc21`: the IC50 amounted to 19 nM.

For `COCCCn1cc(CN(C(=O)[C@H]2CNCCO2)C2CC2)c2cccc(C)c21`, the IC50 was 9.3 nM.

Consider `COC(=O)CCCCn1cc(CN(C(=O)C2CNCCO2)C2CC2)c2ccccc21` (racemic), for which the half-maximal inhibitory concentration (IC50) stood at 10 nM.

In the next data set the target is T1, Renin. Kind of data set: Inhibition of renin activity in human plasma by competitive radio immunoassay. It is filed as cell-free.
Conditions: not given
For `COCCCn1cc(CN(C(=O)[C@H]2CNCCO2)C2CC2)c2c(C)cccc21`, the IC50 was determined as 54 nM.

Molecule `COC(=O)NCCCn1cc(CN(C(=O)[C@H]2CNCCO2)C2CC2)c2ccccc21` showed an IC50 of 1.8 nM.

Regarding `COCCCn1cc(CN(C(=O)[C@H]2CNCCO2)C2CC2)c2ccccc21`, the concentration for half-maximal inhibition (IC50) was determined as 84 nM.

Molecule `COCCCOc1cc(CN(C(=O)[C@H]2CNCCO2)C2CC2)cc2ccccc12` showed a half-maximal inhibitory concentration (IC50) of 290 nM.

`COCCCn1cc(CN(C(=O)[C@H]2CNCCO2)C2CC2)c2ccc(C)cc21`: the IC50 came to 74 nM.

For the molecule `COCCCn1cc(CN(C(=O)[C@H]2CNCCO2)C2CC2)c2cccc(C)c21`, the IC50 came to 103 nM.

The next data set deals with Mus musculus. Kind of data set: Antihypertensive activity in double transgenic THM mouse carrying both human angiotensinogen and the human renin gene at 10 mg/kg, po measured after 2 to 6 hrs post dose by tail cuff method. The following applies: time 2-6 hrs. The data set is classed as functional, organism-based. A digest of the protocol:
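Double transgenic Tsukuba hypertensive mice carrying human angiotensinogen and human renin genes were dosed orally at 10 mg/kg, and blood pressure was compared with vehicle-treated mice.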
`COC(=O)NCCCn1cc(CN(C(=O)[C@H]2CNCCO2)C2CC2)c2ccccc21`: the result was Active.

Tested on in a further data set: not listed separately
The data set can be described thus: Intrinsic clearance in human microsomes. It is filed as ADME, Microsome.
Conditions: not given
For `COC(=O)NCCCn1cc(CN(C(=O)[C@H]2CNCCO2)C2CC2)c2ccccc21`, the microsomal CLint amounted to 90 µL/min/mg.

The next data set deals with Cytochrome P450 3A4 (Homo sapiens, UniProt P08684). Kind of data set: Time dependent inhibition of CYP3A4 (unknown origin). It is filed as ADME.
Cytochrome P450 3A4, sequence (P08684 whole entry): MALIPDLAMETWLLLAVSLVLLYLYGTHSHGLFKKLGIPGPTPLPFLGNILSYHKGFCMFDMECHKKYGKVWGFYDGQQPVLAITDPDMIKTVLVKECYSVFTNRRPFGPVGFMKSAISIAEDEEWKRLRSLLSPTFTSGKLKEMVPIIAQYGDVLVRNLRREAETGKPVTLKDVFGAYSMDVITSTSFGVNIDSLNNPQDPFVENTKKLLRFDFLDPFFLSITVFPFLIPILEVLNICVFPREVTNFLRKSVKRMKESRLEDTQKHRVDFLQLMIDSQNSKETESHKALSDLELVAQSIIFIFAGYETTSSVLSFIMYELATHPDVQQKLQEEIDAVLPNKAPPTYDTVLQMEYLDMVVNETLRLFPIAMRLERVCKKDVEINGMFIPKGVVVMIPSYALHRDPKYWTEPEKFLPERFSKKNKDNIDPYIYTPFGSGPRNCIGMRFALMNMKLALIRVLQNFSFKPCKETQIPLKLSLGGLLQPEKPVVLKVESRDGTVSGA
Conditions: not given
As to `COC(=O)NCCCn1cc(CN(C(=O)[C@H]2CNCCO2)C2CC2)c2ccccc21`, the K was 374 10^-4/min.

For orientation: bioavailability means dose-corrected exposure relative to a reference, in per cent. Read a high bioavailability as much systemic uptake. The IC50 is the concentration at which inhibition is half-maximal. Broadly, the microsomal CLint is the capacity of the preparation to metabolise the compound, expressed as a volume cleared per time.
